Source: ChEMBL document CHEMBL3120051, “Synthesis of novel 1,2-benzothiazine 1,1-dioxide-3-ethanone oxime N-aryl acetamide ether derivatives as potent anti-inflammatory agents and inhibitors of monocyte-to-macrophage transformation” (Eur J Med Chem, 2014)
Activity calls are given as the source filed them. The rule behind the calls is not given here.

Tests used:
THP-1 [1] = assay: Antiinflammatory activity in human THP1 cells assessed as inhibition of PMA-induced IL-8 secretion incubated for 2 hrs prior to PMA challenge measured after 48 hrs by ELISA; format: functional, cell-based
How it was run: (§1)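 Seeded at 2×10^5/ml, THP-1 cells were pretreated 2 h with 5, 10 and 20 µM, then stimulated with 100 nM PMA. Supernatants were taken after 48 h and assayed by ELISA kit, read at 450 nm corrected at 570 nm, and quantified against standard curves (pg/ml). Percent inhibition was calculated versus control. IC50 is the predicted 50%-inhibition concentration, mean ± SD of three independent experiments.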

THP-1 [2] = assay: Antiinflammatory activity in human THP1 cells assessed as inhibition of PMA-induced TNF-alpha secretion incubated for 2 hrs prior to PMA challenge measured after 48 hrs by ELISA; format: functional, cell-based; how it was run: as §1
THP-1 [3] = assay: Antiinflammatory activity in human THP1 cells assessed as inhibition of PMA-induced MCP-1 secretion incubated for 2 hrs prior to PMA challenge measured after 72 hrs by ELISA; format: functional, cell-based
How it was run: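 THP-1 monocytes, 2×10^5/ml, received 5, 10 and 20 µM for 2 h before 100 nM PMA. Supernatant MCP-1 was measured by ELISA kit 72 h after PMA, with absorbance at 450 nm corrected at 570 nm and standard-curve quantitation. Percent inhibition is relative to control. IC50 is the predicted 50%-inhibition concentration, mean ± SD of three independent experiments.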

[4] = Cytotoxicity against human THP1 cells assessed as cell viability at 20 uM after 72 hrs by trypan blue dye exclusion assay; format: cell-based; settings: THP-1 cells, read-out: Activity
How it was run: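 THP-1 cells were seeded at 2×10^5 cells/ml in triplicate and exposed to 20 µM for 72 h. Cells were then harvested, resuspended in 0.4% trypan blue, and percent viable cells counted on an automated cell counter chamber.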

THP-1 [5] = assay: Antiinflammatory activity in human THP1 cells assessed as inhibition of PMA-induced CD-36 expression at 10 uM incubated for 2 hrs prior to PMA challenge measured after 36 hrs by RT-PCR analysis; format: functional, cell-based
How it was run: (§2)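 THP-1 monocytes (ATCC; RPMI 1640, 10% FBS, 37 °C, 5% CO2) pretreated 2 h, then 100 nM PMA for 36 h. Total RNA extracted in TRIzol, cDNA made, and LOX-1 and CD-36 transcripts measured by RT-PCR with gene-specific primers; GAPDH served as loading control.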

[6] = molecular target: Matrix metalloproteinase-9 (Homo sapiens) (UniProt P14780); assay: Inhibition of MMP-9 in human THP1 cells assessed as inhibition of PMA-induced monocyte to macrophage transformation at 10 uM incubated for 2 hrs prior to PMA challenge measured after 48 hrs by gelation zymography; format: cell-based; settings: THP-1
How it was run: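 THP-1 monocytes were pretreated 2 h at 10 µM, then stimulated with 100 nM PMA for 48 h. Conditioned medium was run without reducing agent on 10% SDS-PAGE containing 0.1% gelatin. Gels were renatured 30 min in 0.25% Triton X-100 and developed overnight at room temperature in Tris/CaCl2/Brij 35 buffer.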

THP-1 [7] = assay: Antiinflammatory activity in human THP1 cells assessed as inhibition of PMA-induced increase in cell adherence at 10 uM incubated for 2 hrs prior to PMA challenge measured after 48 hrs by light microscopy; format: functional, cell-based
How it was run: (§3)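 After 2 h pretreatment at 10 µM and 100 nM PMA for 48 h, THP-1 cultures had medium removed and were washed twice with warm DPBS. Phase-contrast light microscopy images were then used to assess adherence and monocyte/macrophage transformation.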

THP-1 [8] = assay: Antiinflammatory activity in human THP1 cells assessed as inhibition of PMA-induced increase in cell size at 10 uM incubated for 2 hrs prior to PMA challenge measured after 48 hrs by light microscopy; format: functional, cell-based; how it was run: as §3
THP-1 [9] = assay: Antiinflammatory activity in human THP1 cells assessed as inhibition of PMA-induced LOX-1 expression at 10 uM incubated for 2 hrs prior to PMA challenge measured after 36 hrs by RT-PCR analysis; format: functional, cell-based; how it was run: as §2
THP-1 [10] = assay: Antiinflammatory activity in human THP1 cells assessed as inhibition of PMA-induced increase in mitochondrial number at 10 uM incubated for 2 hrs prior to PMA challenge measured after 48 hrs by confocal microscopy; format: functional, cell-based
How it was run: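 Cells were treated in cover-glass-bottom dishes: 10 µM for 2 h, then 100 nM PMA. After 48 h they were stained 1 h with 200 nM MitoTracker CMXRos in HBSS and counterstained with DAPI. Confocal imaging used rhodamine and DAPI filters, with five fields of view, and gentle washes between steps.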

Sequence of Matrix metalloproteinase-9 (Homo sapiens) (P14780 whole entry): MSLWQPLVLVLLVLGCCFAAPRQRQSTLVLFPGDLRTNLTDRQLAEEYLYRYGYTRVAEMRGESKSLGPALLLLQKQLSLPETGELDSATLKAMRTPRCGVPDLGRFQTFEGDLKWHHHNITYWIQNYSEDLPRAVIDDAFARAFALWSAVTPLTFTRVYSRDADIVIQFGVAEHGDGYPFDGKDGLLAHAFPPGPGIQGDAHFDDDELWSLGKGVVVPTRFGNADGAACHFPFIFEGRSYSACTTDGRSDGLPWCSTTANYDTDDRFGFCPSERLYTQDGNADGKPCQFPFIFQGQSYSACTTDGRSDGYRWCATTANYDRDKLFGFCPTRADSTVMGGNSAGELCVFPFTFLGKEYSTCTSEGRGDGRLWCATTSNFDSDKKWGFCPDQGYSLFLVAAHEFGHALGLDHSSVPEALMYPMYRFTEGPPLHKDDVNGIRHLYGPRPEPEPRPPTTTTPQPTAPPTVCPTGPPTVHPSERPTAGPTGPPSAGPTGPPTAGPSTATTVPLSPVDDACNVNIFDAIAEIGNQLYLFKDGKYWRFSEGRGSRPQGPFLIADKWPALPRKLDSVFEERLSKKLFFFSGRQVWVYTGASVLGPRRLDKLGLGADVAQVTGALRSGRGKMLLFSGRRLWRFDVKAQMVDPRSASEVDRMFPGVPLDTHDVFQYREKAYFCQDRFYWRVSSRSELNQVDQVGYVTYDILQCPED

Row | Structure (SMILES) | IC50 (THP-1 [1]) [µM] | IC50 (THP-1 [2]) [µM] | IC50 (THP-1 [3]) [µM] | viability at 72 h, 20 µM [4] [%] | inhibition (THP-1 [5]) | inhibition [6] | inhibition (THP-1 [7]) | inhibition (THP-1 [8]) | inhibition (THP-1 [9]) | inhibition (THP-1 [10])
1 | CCOC1=C(/C(C)=N/OCC(=O)Nc2cccc(F)c2)N(C)S(=O)(=O)c2ccccc21 | > 20 | > 20 | > 20 | 92 |  |  |  |  |  | 
2 | CCOC1=C(/C(C)=N/OCC(=O)Nc2ccccc2)N(C)S(=O)(=O)c2ccccc21 | > 20 | > 20 | > 20 | 93 |  |  |  |  |  | 
3 | CN1C(C(=O)Nc2ccccn2)=C(O)c2ccccc2S1(=O)=O [PIROXICAM] |  | > 20 |  |  |  |  |  |  |  | 
4 | CCc1ccc(CCOc2ccc(CC3SC(=O)NC3=O)cc2)nc1 (stereo not drawn) [PIOGLITAZONE] |  |  | 18.6 |  |  |  |  |  |  | 
5 | CCOC1=C(/C(C)=N/OCC(=O)Nc2ccc(F)c(Cl)c2)N(C)S(=O)(=O)c2ccccc21 | > 20 | > 20 | > 20 | 97.5 |  |  |  |  |  | 
6 | C/C(=N\OCC(=O)Nc1ccc(C(F)(F)F)cc1)C1=C(O)c2ccccc2S(=O)(=O)N1C | > 20 | 12.1 | 4 | 93 | Active | Active | Active | Active | Active | Active
7 | COc1ccc(NC(=O)CO/N=C(\C)C2=C(O)c3ccccc3S(=O)(=O)N2C)cc1 | > 20 | > 20 | > 20 | 97.5 |  |  |  |  |  | 
8 | C/C(=N\OCC(=O)Nc1c(F)cccc1F)C1=C(O)c2ccccc2S(=O)(=O)N1C | > 20 | > 20 | > 20 | 92.2 |  |  |  |  |  | 
9 | COc1cccc(NC(=O)CO/N=C(\C)C2=C(O)c3ccccc3S(=O)(=O)N2C)c1 | > 20 | > 20 | > 20 | 92.5 |  |  |  |  |  | 
10 | CCOC1=C(/C(C)=N/OCC(=O)Nc2ccc(Cl)c(C(F)(F)F)c2)N(C)S(=O)(=O)c2ccccc21 | > 20 | > 20 | > 20 | 90.2 |  |  |  |  |  | 
11 | CCOC1=C(/C(C)=N/OCC(=O)Nc2cccc(OC)c2)N(C)S(=O)(=O)c2ccccc21 | > 20 | > 20 | > 20 | 96.2 |  |  |  |  |  | 
12 | CCOC1=C(/C(C)=N/OCC(=O)Nc2ccc(OC)cc2)N(C)S(=O)(=O)c2ccccc21 | > 20 | > 20 | > 20 | 94.2 |  |  |  |  |  | 
13 | C/C(=N\OCC(=O)Nc1ccc(F)c(Cl)c1)C1=C(O)c2ccccc2S(=O)(=O)N1C | > 20 | > 20 | > 20 | 95.1 |  |  |  |  |  | 
14 | C/C(=N\OCC(=O)Nc1cccc(F)c1)C1=C(O)c2ccccc2S(=O)(=O)N1C | > 20 | > 20 | 9.4 | 95.5 |  |  |  |  |  | 
15 | C/C(=N\OCC(=O)Nc1ccc(Cl)c(C(F)(F)F)c1)C1=C(O)c2ccccc2S(=O)(=O)N1C | > 20 | 6 | 2.5 | 91.2 | Active | 75% | Active | Active | Active | Active
16 | CCOC1=C(/C(C)=N/OCC(=O)Nc2c(F)cccc2F)N(C)S(=O)(=O)c2ccccc21 | > 20 | > 20 | > 20 | 92.3 |  |  |  |  |  | 
17 | C/C(=N\OCC(=O)Nc1ccccc1)C1=C(O)c2ccccc2S(=O)(=O)N1C | > 20 | > 20 | > 20 | 94.1 |  |  |  |  |  | 
18 | CCOC1=C(/C(C)=N/OCC(=O)Nc2ccc(C(F)(F)F)cc2)N(C)S(=O)(=O)c2ccccc21 | 16.7 | > 20 | 5.7 | 93 |  |  |  |  |  | 
